This note sets out measurements from ChEMBL document CHEMBL3992561, “Synthesis of 1,3,5-trisubstituted pyrazolines as potential antimalarial and antimicrobial agents” (Bioorg Med Chem, 2017).

Converted amounts (≈) assume the structure as drawn.

The nature of data set [1]: Selectivity index, ratio of IC50 for human HepG2 cells to IC50 for chloroquine-resistant Plasmodium falciparum RKL-9 schizont infected in RBC. Type of data set: toxicity. The note with it: read-out: Ratio IC50. The method, boiled down:
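HepG2 in RPMI 1640 with 10% FCS, 5 x 10^2 cells/well, serial dilutions (DMSO stocks) added after 1 h; 7 days at 37°C, 5% CO2; MTT 4 h, formazan in ethanol, absorbance 570 nm; IC50 by non-linear regression, one experiment in duplicate. Index = HepG2 IC50 / RKL-9 antiplasmodial IC50.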

Data set [2] in a line: Inhibition of beta-hematin formation assessed as reduction in acetate buffer-initiated hemozoin formation after 18 hrs by spectrophotometric method relative to control. Details: concentration or dose not given beside the values. The note with it: concentration not given here. The method, boiled down: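 Colorimetric β-hematin assay after Ncokazi and Egan. Haemin chloride in DMSO, with compounds at 0.12–5 molar equivalents to haemin and DMSO as control. Reaction started with acetate buffer pH 5.0 and run 18 h at 37°C. Pellet then washed with DMSO to remove unreacted haematin. % inhibition computed from test versus control absorbance. Duplicate determinations.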

In data set [3] the test system is Plasmodium falciparum. In words: Antimalarial activity against chloroquine-sensitive Plasmodium falciparum MRC-2 schizont infected in RBC measured after 24 to 30 hrs hrs by giemsa staining based light microscopic method. Format: functional. The method, boiled down: (§1)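 Asynchronous cultures synchronised to rings with 5% aqueous sorbitol, other stages removed by centrifugation; parasitemia about 1% in fresh washed RBCs. Compounds dissolved in DMSO, diluted in RPMI-1640, tested at several concentrations in triplicate; drug-free wells as control. Incubation 37°C in CO2 for 24-30 h until schizont maturation; methanol-fixed Giemsa smears counted under oil immersion; % inhibition, IC50 by probit; n=2.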

Data set [4] concerns Plasmodium falciparum. In words: Antimalarial activity against chloroquine-resistant Plasmodium falciparum RKL-9 schizont infected in RBC measured after 24 to 30 hrs hrs by giemsa staining based light microscopic method. Format: functional. The gist of the method:
as §1

For data set [5], the system named is HepG2. Kind of data set: Cytotoxicity against human HepG2 cells assessed as reduction in cell viability after 7 days by MTT assay. The settings on record: HepG2, 168 h. Format: cell-based. The gist of the method:
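HepG2 cells maintained in RPMI 1640 with 10% FCS. Seeded at 5 x 10^2 cells per well and pre-incubated 1 h at 37°C, 5% CO2. Serial dilutions from DMSO stocks added, with medium and DMSO solvent controls. Cells incubated seven days, then MTT (5 mg/ml) added for 4 h. Formazan dissolved in ethanol, A570 read. IC50 by non-linear regression of % growth against log concentration.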

Data set [6] deals with Staphylococcus aureus. In words: Antibacterial activity against Staphylococcus aureus MTCC 3160 after 24 hrs by broth microdilution method. Format: functional. The note with it: MTCC 3160, 24 h. The gist of the method:
(§2)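 Broth microdilution per NCCLS in Mueller-Hinton broth, inoculum 5 x 10^5 CFU/ml. Compounds dissolved in DMSO, twofold serial dilutions made in sterile distilled water. Incubated at 35°C for 24 h. MIC (µg/ml) taken as the lowest concentration with no visible turbidity by unaided eye. Ciprofloxacin as positive control. Three replicates, mean ± SD.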

The subject of data set [7] is Bacillus subtilis. Kind of data set: Antibacterial activity against Bacillus subtilis MTCC 121 after 24 hrs by broth microdilution method. Format: functional. The note with it: MTCC 121, 24 h. The method, boiled down:
as §2
In general terms: In broth dilution the organism is exposed to a series of concentrations in liquid medium.

Data set [8] has as its system Escherichia coli. Kind of data set: Antibacterial activity against Escherichia coli MTCC 51 after 24 hrs by broth microdilution method. The settings on record: MTCC 51, 24 h. Type of data set: functional. The gist of the method: as §2
The test system of data set [9] is Pseudomonas aeruginosa. In words: Antibacterial activity against Pseudomonas aeruginosa MTCC 741 after 24 hrs by broth microdilution method. Format: functional. The note with it: MTCC 741, 24 h. The gist of the method: as §2
The test system of data set [10] is Aspergillus niger. Kind of data set: Antifungal activity against Aspergillus niger MTCC 8189 after 48 hrs by broth microdilution method. Type of data set: functional. The note with it: MTCC 8189, 48 h. The method, boiled down: (§3)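 Fungi grown in Sabouraud liquid medium, inoculum 0.5–2.5 x 10^3 CFU/ml. Broth microdilution per NCCLS using twofold serial dilutions in sterile water from DMSO solutions. Incubated at 35°C for 48 h. MIC (µg/ml) was the lowest concentration with no visible growth by eye. Fluconazole as positive control. Mean ± SD of three replicates.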

Data set [11] concerns Candida albicans. Kind of data set: Antifungal activity against Candida albicans MTCC 227 after 48 hrs by broth microdilution method. Format: functional. The note with it: MTCC 227, 48 h. The method, boiled down: as §3

In general, inhibition refers to the relative decrease from the control value, in per cent. As a reminder, the IC50 is the concentration that gives 50% inhibition. The term MIC denotes the smallest concentration in the dilution series that meets the test's criterion for growth inhibition. With `O=C(c1cccnc1)N1N=C(c2ccc(O)cc2)CC1c1ccccc1Cl` (stereo unspecified), in [1], the selectivity ratio was 20.5. In addition, the inhibition in data set [2] was 31%. For the same compound, the concentration for half-maximal inhibition (IC50) in data set [3] amounted to 240 nM; in [4], 2330 nM; in data set [5], 47700 nM. Also, the MIC is 75 µg/mL (≈ 199 µM) in [6]; 12.5 µg/mL (≈ 33.1 µM) in [7]; 50 µg/mL (≈ 132 µM) in data set [8]; 3.25 µg/mL (≈ 8.6 µM) in [9]; 3.25 µg/mL (≈ 8.6 µM) in data set [10]; 6.5 µg/mL (≈ 17.2 µM) in [11].
